Calls of active or inactive are those of the source. The rule behind the calls is not given here.
How the values were obtained:
Format in all cases: functional
Pseudomonas aeruginosa [1] = assay: Potentiation of minocycline-induced antibacterial activity against multidrug/extremely drug-resistant/colistin-susceptible Pseudomonas aeruginosa isolate 100036 at 4 ug/ml after 18 hrs by checkerboard assay
In short: (§1)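 Checkerboard in Mueller-Hinton broth: antibiotic serially diluted along one axis and adjuvant along the other (10 × 7 matrix). Inoculum from a 0.5 McFarland saline suspension diluted 1:50 in MHB; 18 h at 37 °C, then plate read. MIC is the lowest concentration with no growth. FIC of each agent is its concentration in a no-growth well divided by its MIC alone; FIC index is the sum of both. FIC index ≤0.5 counts as synergy.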

Pseudomonas aeruginosa [2] = assay: Antibacterial activity against Pseudomonas aeruginosa PAO1 after 18 hrs by microtiter dilution assay; conditions: PAO1, 18 h
In short: (§2)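 Broth microdilution following CLSI guidelines. An overnight culture was adjusted to 0.5 McFarland in saline, then diluted 1:50 in Mueller-Hinton broth. This inoculum was added in equal volume to 2-fold serial dilutions of agent in MHB and incubated 18 h at 37 °C. MIC was the lowest concentration with no visible growth.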

Pseudomonas aeruginosa [3] = assay: Potentiation of meropenem-induced antibacterial activity against Pseudomonas aeruginosa PAO1 at 4 ug/ml after 18 hrs by checkerboard assay; in short: as §1
Pseudomonas aeruginosa [4] = assay: Potentiation of minocycline-induced antibacterial activity against multidrug/extremely drug-resistant/colistin-resistant Pseudomonas aeruginosa isolate 91433 at 4 ug/ml after 18 hrs by checkerboard assay; in short: as §1
Pseudomonas aeruginosa [5] = assay: Bactericidal activity against Pseudomonas aeruginosa PAO1 at 0.125 times antibacterial MIC after 6 hrs
Pseudomonas aeruginosa [6] = assay: Synergistic antibacterial activity against Pseudomonas aeruginosa PAO1 after 18 hrs in presence of erythromycin by checkerboard assay; conditions: PAO1, 18 h
In short: (§3)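 Checkerboard in MHB: antibiotic diluted along one axis and adjuvant along the other (10 × 7 matrix). Inoculum was a 1:50 dilution in MHB of a 0.5 McFarland saline suspension; incubated 18 h at 37 °C. Each FIC = concentration in the no-growth well divided by the MIC alone; FIC index = sum of both FICs. ≤0.5 synergy, 0.5–4 no interaction, ≥4 antagonism.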

Pseudomonas aeruginosa [7] = assay: Potentiation of rifampicin-induced antibacterial activity against Pseudomonas aeruginosa PAO750 harboring RND efflux pump/OpmH deletion mutant after 18 hrs by checkerboard assay; in short: as §1
Pseudomonas aeruginosa [8] = assay: Antibacterial activity against multidrug/extremely drug-resistant/colistin-susceptible Pseudomonas aeruginosa isolate P262-101856 infected in Galleria mellonella assessed as mortality at 75 mg/kg after 24 hrs relative to control; conditions: isolate P262-101856, 24 h
In short: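 Galleria mellonella larvae (about 250 mg, used within 7 days; 15 per group) were injected with 10 µL of XDR P. aeruginosa P262 at 1.0×10^3 CFU/mL. At 2 h they received a single 10 µL injection: monotherapy at 75 mg/kg, or combinations at 12.5+12.5 to 75+75 mg/kg. PBS vehicle served as control. Survival was scored over 24 h at 37 °C.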

Pseudomonas aeruginosa [9] = assay: Potentiation of minocycline-induced antibacterial activity against Pseudomonas aeruginosa PAO200 harboring MexAB-oprM deletion mutant after 18 hrs by checkerboard assay; in short: as §1
Escherichia coli [10] = assay: Antibacterial activity against Escherichia coli ATCC 25922 after 18 hrs by microtiter dilution assay; conditions: ATCC 25922, 18 h; in short: as §2
Pseudomonas aeruginosa [11] = assay: Bactericidal activity against Pseudomonas aeruginosa PAO1 at 2 times antibacterial MIC after 30 mins
In short: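 Time-kill with P. aeruginosa PAO1. A 0.5 McFarland suspension was diluted 1:50 in LB broth and exposed to agent in PBS (pH 7.2) at 1/2×, 1×, 2× or 4× MIC at 37 °C for 6 h. Samples at 0, 10, 30, 60, 90, 120, 240 and 360 min were serially diluted in PBS, plated on LB agar, and colonies counted after 20 h at 37 °C.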

Acinetobacter baumannii [12] = assay: Antibacterial activity against multidrug-resistant Acinetobacter baumannii AB030 after 18 hrs by microtiter dilution assay; conditions: AB030, 18 h; in short: as §2
Acinetobacter baumannii [13] = assay: Synergistic antibacterial activity against multidrug-resistant Acinetobacter baumannii 110193 after 18 hrs in presence of rifampicin by checkerboard assay; conditions: Acinetobacter baumannii, 110193, 18 h
In short: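 Checkerboard in MHB with a 10 × 7 matrix: antibiotic serially diluted along one axis, adjuvant along the other. Inoculum was a 1:50 dilution of a 0.5 McFarland suspension, incubated 18 h at 37 °C and read on a plate reader. Each FIC is the concentration in a no-growth well divided by the MIC alone; FIC index is their sum, with ≤0.5 taken as synergy.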

Pseudomonas aeruginosa [14] = assay: Synergistic antibacterial activity against Pseudomonas aeruginosa PAO1 after 18 hrs in presence of novobiocin by checkerboard assay; conditions: PAO1, 18 h; in short: as §3
Escherichia coli [15] = assay: Antibacterial activity against gentamicin-resistant Escherichia coli isolate CAN-ICU 61714 after 18 hrs by microtiter dilution assay; conditions: isolate CAN-ICU 61714, 18 h; in short: as §2
Pseudomonas aeruginosa [16] = assay: Synergistic antibacterial activity against Pseudomonas aeruginosa PAO1 after 18 hrs in presence of meropenem by checkerboard assay; conditions: PAO1, 18 h; in short: as §3
Pseudomonas aeruginosa [17] = assay: Synergistic antibacterial activity against Pseudomonas aeruginosa PAO1 after 18 hrs in presence of gentamicin by checkerboard assay; conditions: PAO1, 18 h; in short: as §3
Pseudomonas aeruginosa [18] = assay: Synergistic antibacterial activity against Pseudomonas aeruginosa PAO1 after 18 hrs in presence of trimethoprim by checkerboard assay; conditions: PAO1, 18 h; in short: as §3
[19] = tested on: Staphylococcus epidermidis; assay: Antibacterial activity against methicillin-susceptible Staphylococcus epidermidis isolate CANWARD-2008 81388 after 18 hrs by microtiter dilution assay; conditions: isolate CANWARD-2008 81388, 18 h; in short: as §2
Pseudomonas aeruginosa [20] = assay: Antibacterial activity against gentamicin-resistant Pseudomonas aeruginosa isolate CAN-ICU 62308 after 18 hrs by microtiter dilution assay; conditions: isolate CAN-ICU 62308, 18 h; in short: as §2
Pseudomonas aeruginosa [21] = assay: Potentiation of rifampicin-induced antibacterial activity against multidrug/extremely drug-resistant/colistin-susceptible Pseudomonas aeruginosa isolate 101885 assessed as fold reduction in rifampicin MIC at 4 ug/ml after 18 hrs by checkerboard assay relative to control
In short: (§4)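 Checkerboard in Mueller-Hinton broth, 10 × 7 matrix, with the adjuvant held at 4 µg/mL. Inoculum from a 0.5 McFarland suspension diluted 1:50; 18 h at 37 °C. Antibiotic MIC (lowest concentration with no growth) with adjuvant is compared with the antibiotic MIC alone, giving a fold reduction.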

Pseudomonas aeruginosa [22] = assay: Potentiation of minocycline-induced antibacterial activity against multidrug/extremely drug-resistant/colistin-susceptible Pseudomonas aeruginosa isolate 101885 at 4 ug/ml after 18 hrs by checkerboard assay; in short: as §1
Pseudomonas aeruginosa [23] = assay: Potentiation of minocycline-induced antibacterial activity against multidrug/extremely drug-resistant/colistin-susceptible Pseudomonas aeruginosa isolate P264-104354 at 4 ug/ml after 18 hrs by checkerboard assay; in short: as §1
Pseudomonas aeruginosa [24] = assay: Potentiation of rifampicin-induced antibacterial activity against multidrug/extremely drug-resistant/colistin-resistant Pseudomonas aeruginosa isolate 91433 assessed as fold reduction in rifampicin MIC at 4 ug/ml after 18 hrs by checkerboard assay relative to control; in short: as §4
Pseudomonas aeruginosa [25] = assay: Antibacterial activity against multidrug/extremely drug-resistant/colistin-susceptible Pseudomonas aeruginosa isolate P262-101856 after 18 hrs by microtiter dilution assay; conditions: isolate P262-101856, 18 h; in short: as §2
Klebsiella pneumoniae = assay: Potentiation of rifampicin-induced antibacterial activity against multidrug-resistant Klebsiella pneumoniae 116381 at 4 ug/ml after 18 hrs by checkerboard assay; in short: as §1

Cl.Cl.Cl.Cl.Cl.Cl.Cl.NCCCC[C@H](N)C(=O)N(CCCCCCCCCCCCO[C@@H]1[C@@H](O[C@H]2O[C@H](CO)[C@@H](O)[C@H](N)[C@H]2O)[C@H](N)C[C@H](N)[C@H]1O[C@H]1O[C@H](CN)[C@@H](O)C[C@H]1N)Cc1c2ccccc2c(Cl)c2ccccc12
fractional inhibitory concentration index (FICI) (Pseudomonas aeruginosa [1]): 0.094 | MIC (Pseudomonas aeruginosa [2]): 32 µg/mL | fractional inhibitory concentration index (FICI) (Pseudomonas aeruginosa [3]): 2.031 | fractional inhibitory concentration index (FICI) (Pseudomonas aeruginosa [4]): 0.266 | Activity (Pseudomonas aeruginosa [5]): inactive | MIC (Pseudomonas aeruginosa [6]): 4 µg/mL | fractional inhibitory concentration index (FICI) (Pseudomonas aeruginosa [7]): 0.156 | mortality at 75 mg/kg (Pseudomonas aeruginosa [8]): 100% | fractional inhibitory concentration index (FICI) (Pseudomonas aeruginosa [9]): 0.531 | MIC (Escherichia coli [10]): 32 µg/mL | Activity (Pseudomonas aeruginosa [11]): Active | MIC (Acinetobacter baumannii [12]): 64 µg/mL | MIC (Acinetobacter baumannii [13]): 1 µg/mL | MIC (Pseudomonas aeruginosa [14]): 2 µg/mL | MIC (Escherichia coli [15]): 32 µg/mL | MIC (Pseudomonas aeruginosa [16]): 1 µg/mL | MIC (Pseudomonas aeruginosa [17]): 4 µg/mL | MIC (Pseudomonas aeruginosa [18]): 2 µg/mL | MIC [19]: 2 µg/mL | MIC (Pseudomonas aeruginosa [20]): 16 µg/mL | fold change (FC) (Pseudomonas aeruginosa [21]): 128 | fractional inhibitory concentration index (FICI) (Pseudomonas aeruginosa [22]): 0.156 | fractional inhibitory concentration index (FICI) (Pseudomonas aeruginosa [23]): 0.079 | fold change (FC) (Pseudomonas aeruginosa [24]): 8 | MIC (Pseudomonas aeruginosa [25]): 32 µg/mL | fractional inhibitory concentration index (FICI) (Klebsiella pneumoniae): 0.047
